Laboratory results as given in ChEMBL document CHEMBL4196151, “Anti-inflammatory Potential of Flavonoids from the Aerial Parts of Corispermum marschallii” (J Nat Prod, 2018).

Key:
[1] = tested on: Neutrophil; experiment: Cytotoxicity against LPS-stimulated human neutrophils assessed as reduction in cell viability up to 50 uM incubated for 1 hr followed by LPS stimulation by propidium iodide staining based method
Summary of the method: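 Viability measured by propidium iodide staining in neutrophils (1 × 10^6/mL) cultured in RPMI 1640. Compounds at final 10, 20, 50 μM were added 1 h before LPS (100 ng/mL). Read-out by cytometry, with 0.1% Triton X-100 as positive control.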

[2] = tested on: Neutrophil; experiment: Antiinflammatory activity against f-MLP-stimulated human neutrophils assessed as reduction in ROS production incubated for 40 mins measured at intervals of 2 mins by luminol-dependent chemiluminescence assay; format: functional, cell-based
Summary of the method: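 Freshly isolated human neutrophils suspended in HBSS at 2.0 × 10^5/mL and incubated with compounds at final 5, 10, 20 μM, diluted from DMSO stocks. ROS release triggered by f-MLP and read by luminol-dependent chemiluminescence. Quercetin served as positive control. Data as mean ± SEM, ANOVA with Tukey post hoc test.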

[3] = tested on: Neutrophil; experiment: Antiinflammatory activity against LPS-stimulated human neutrophils assessed as reduction in IL-8 production incubated for 1 hr followed by LPS stimulation measured after 18 to 24 hrs by ELISA; format: functional, cell-based
Summary of the method: (§1)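 Human neutrophils isolated from buffy coat, 1.0 × 10^6/mL in RPMI 1640 with 10% FBS, 10 mM HEPES, 2 mM L-glutamine. Compounds added from 10 mM DMSO stocks at final 10, 20, 50 μM, 1 h before LPS (100 ng/mL). Culture at 37 °C, 5% CO2. Supernatants taken after 18 h by centrifugation and cytokine measured by ELISA. Quercetin positive control; mean ± SEM, ANOVA with Tukey.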

[4] = tested on: Neutrophil; experiment: Antiinflammatory activity against LPS-stimulated human neutrophils assessed as reduction in TNFalpha production incubated for 1 hr followed by LPS stimulation measured after 18 to 24 hrs by ELISA; format: functional, cell-based; summary of the method: as §1

Question: How did the Activity [1] turn out when `COc1cc(-c2oc3cc(O[C@@H]4O[C@H](CO)[C@@H](O)[C@H](O)[C@H]4O)c(OC)c(O)c3c(=O)c2O[C@@H]2O[C@H](CO)[C@H](O)[C@H](O)[C@H]2O)ccc1O` was run?
Answer: Non-Toxic

Question: And the IC50 [2]?
Answer: 31.5 µM

Question: And the IC50 [3]?
Answer: 25.7 µM

Question: And the IC50 [4]?
Answer: 16.3 µM

Question: `COc1c(O[C@@H]2O[C@H](CO)[C@@H](O)[C@H](O)[C@H]2O)cc2oc(-c3ccc(O)c(O)c3)c(O[C@@H]3O[C@H](CO)[C@H](O)[C@H](O)[C@H]3O)c(=O)c2c1O` was tested. Which Activity [1] did it give?
Answer: Non-Toxic

Question: And the IC50 [2]?
Answer: 26.9 µM

Question: What about the IC50 [3] of the same compound?
Answer: 66 µM

Question: Which IC50 [2] does the source give for `O=c1c(O)c(-c2ccc(O)c(O)c2)oc2cc(O)cc(O)c12` [QUERCETIN] here?
Answer: 4.4 µM

Question: What about the IC50 [3] of the same compound?
Answer: 33 µM

Question: And the IC50 [4]?
Answer: 20.4 µM

Question: What does the source list for `COc1c(O)cc2oc(-c3ccc(O)c(O)c3)c(O[C@@H]3O[C@H](CO[C@@H]4OC[C@H](O)[C@H](O)[C@H]4O)[C@H](O)[C@H](O)[C@H]3O)c(=O)c2c1O`?
Answer: Activity [1]: Non-Toxic; IC50 [2]: 5.7 µM; IC50 [3]: 25.5 µM

Question: For `COc1c(O)cc2oc(-c3ccc(O)cc3)c(O[C@@H]3O[C@H](CO)[C@H](O)[C@H](O)[C@H]3O)c(=O)c2c1O`, which IC50 [2] is on record?
Answer: 15.4 µM

Question: What about the IC50 [3] of the same compound?
Answer: 18.1 µM

Question: And the IC50 [4]?
Answer: 11.7 µM

Question: Which IC50 [2] does the source give for `COc1c(O)cc2oc(-c3ccc(O)c(O)c3)c(O[C@@H]3O[C@H](CO)[C@H](O)[C@H](O)[C@H]3O)c(=O)c2c1O` here?
Answer: 3.4 µM

Question: And the IC50 [3]?
Answer: 8 µM

Question: What about the IC50 [4] of the same compound?
Answer: 7.7 µM

Question: `COc1c(O)cc2oc(-c3ccc(O)c(O)c3)c(O[C@@H]3O[C@H](CO)[C@H](O)[C@H](O)[C@H]3O[C@@H]3OC[C@](O)(CO)[C@H]3O)c(=O)c2c1O` was tested. Which Activity [1] did it give?
Answer: Non-Toxic

Question: What about the IC50 [2] of the same compound?
Answer: 7.1 µM

Question: What about the IC50 [3] of the same compound?
Answer: 7.2 µM

Question: What about the IC50 [4] of the same compound?
Answer: 12.8 µM

Question: Which Activity [1] does the source give for `COc1c(O)cc2oc(-c3ccc(O)c(O)c3)c(O[C@@H]3O[C@H](CO)[C@H](O)[C@H](O)[C@H]3O[C@@H]3OC[C@](O)(CO[C@@H]4OC[C@H](O)[C@H](O)[C@H]4O)[C@H]3O)c(=O)c2c1O` here?
Answer: Non-Toxic

Question: And the IC50 [2]?
Answer: 5.4 µM

Question: What about the IC50 [3] of the same compound?
Answer: 24.5 µM

Question: And the IC50 [4]?
Answer: 9.7 µM

Question: For `COc1cc(/C=C/C(=O)OC[C@H]2O[C@@H](Oc3cc4oc(-c5ccc(O)c(OC)c5)c(O[C@@H]5O[C@H](CO)[C@H](O)[C@H](O)[C@H]5O)c(=O)c4c(O)c3OC)[C@H](O)[C@@H](O)[C@@H]2O)ccc1O`, which Activity [1] is on record?
Answer: Non-Toxic

Question: What about the IC50 [2] of the same compound?
Answer: 6 µM

Question: And the IC50 [4]?
Answer: 20.7 µM

Question: Which Activity [1] does the source give for `COc1cc(/C=C/C(=O)OC[C@H]2O[C@@H](Oc3cc4oc(-c5ccc(O)c(O)c5)c(O[C@@H]5O[C@H](CO)[C@H](O)[C@H](O)[C@H]5O)c(=O)c4c(O)c3OC)[C@H](O)[C@@H](O)[C@@H]2O)ccc1O` here?
Answer: Non-Toxic

Question: And the IC50 [2]?
Answer: 36.6 µM

Question: What about the IC50 [3] of the same compound?
Answer: 46.7 µM

Question: What about the IC50 [4] of the same compound?
Answer: 23.2 µM

Question: What does the source list for `COc1cc(-c2oc3cc(O)c(OC)c(O)c3c(=O)c2O[C@@H]2O[C@H](CO)[C@H](O)[C@H](O)[C@H]2O)ccc1O`?
Answer: Activity [1]: Non-Toxic; IC50 [2]: 38.5 µM; IC50 [3]: 51.9 µM; IC50 [4]: 16.3 µM

Question: With `COc1c(O)cc2oc(-c3ccc(O)c(O)c3)c(O[C@@H]3O[C@H](CO[C@@H]4O[C@H](CO)[C@@H](O)[C@H](O)[C@H]4O)[C@H](O)[C@H](O)[C@H]3O)c(=O)c2c1O` as the compound, how does the Activity [1] read?
Answer: Non-Toxic

Question: What about the IC50 [2] of the same compound?
Answer: 5.7 µM

Question: And the IC50 [3]?
Answer: 28.9 µM

Question: What about the IC50 [4] of the same compound?
Answer: 9.3 µM
